Most compounds without a hit are left out; they make up all but 3.9% or so of the library.
Gli-Sufu antag: Gli-Sufu pathway antagonism; Sufu-KO-LIGHT fibroblasts, Gli luciferase reporter luminescence; inhibition, % at 5 µM; actives 0.74% (n = 340,000);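 active = inhibition above about 55%, limit read from the data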;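 also: 0% = DMSO-treated cells and 100% = wells with medium but no cells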
Jurkat NFkB inh: inhibitors of the PMA/ionomycin-induced NF-kB reporter in Jurkat cells. PMA/ionomycin-induced NF-kB luciferase reporter, luminescence. inhibition, % at 4 µM. actives 0.53% (n = 330,000); in the data active = inhibition above about 50%
697 NFkB inh: inhibitors of the PMA/ionomycin-induced NF-kB reporter in 697 B cells. inhibition, % at 4 µM. AID 435022. actives 0.33% (n = 330,000). 697 B-cell NF-kB luciferase reporter, 16 h; in the data active = inhibition above about 35%
CHOP inh: blocks CHOP induction under ER stress; CHO-K1 CHOP-promoter luciferase, tunicamycin-induced, 15-18 h; inhibition, % at 10 µM; actives 3.8% (n = 220,000);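 active = compounds that reduced the stress-induced luciferase reporter signal by more than about 70% of percent inhibition, limit read from the data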;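 also: 0% = tunicamycin plus vehicle and 100% = wells without tunicamycin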
XBP1 UPR activ: activators of adaptive arm of unfolded protein response (XBP1); AID 463104; activation, % at 20 µM; actives 0.33% (n = 330,000); CHO-XBP1 luciferase reporter, IRE1-XBP1 UPR activation, luminescence; percent of tunicamycin response, DMSO as zero;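 active = versus positive control, 20 µM dose yields 30% or more activation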;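 also: 100% = tunicamycin at 10 µg/mL and 0% = DMSO only wells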
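Material – CHO cell line with stable XBP1 luciferase reporter · Buffer or medium – F12 plus 10% FBS · Compound – single point, 20 µM final compound, 1% DMSO · Schedule – 16-18 h cell attachment at 37 °C, then 6 h compound exposure · Signal – Steady-Glo luminescence read · Benchmarks – high control tunicamycin 10 µg/mL final, low control DMSO vehicle only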
UPR CHOP act: activators of apoptotic arm of unfolded protein response (CHOP) | CHO-CHOP luciferase reporter, UPR activation, luminescence; percent of tunicamycin response over DMSO baseline | activation, % at 10 µM | AID 449763 | actives 0.34% (n = 330,000);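 active = at 10 µM dose, activation of 40% or more, normalized to positive control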;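 also: 100% = tunicamycin at 10 µg/mL and 0% = DMSO alone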
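Material: CHO-CHOP cells, stable luciferase reporter of PERK-eIF2a-CHOP signalling; quantity: 500 reporter cells seeded per well; buffer or medium: F12 medium containing 10% fetal bovine serum; compound: one dose, 10 µM in 0.5% DMSO; incubation: 6 h compound treatment, 37 °C; measured by: Steady-Glo luciferase luminescence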
Jurkat NFkB conf: inhibitors of the PMA/ionomycin-induced NF-kB reporter in Jurkat cells, retest. shares compounds with Jurkat NFkB inh. Jurkat NF-kB luciferase, 16 h. inhibition, % at 4 µM. actives 27% (n = 2,700);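 active = inhibition reaching about 45% at 4 µM in either replicate, limit read from the data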;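 also: plate controls were PMA/ionomycin stimulated DMSO wells for no effect and unstimulated DMSO wells for full effect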
* hit, by the source's call; · = not tested or not shown.

SMILES	Gli-Sufu antag	Jurkat NFkB inh	697 NFkB inh	CHOP inh	XBP1 UPR activ	UPR CHOP act	Jurkat NFkB conf
O=C(Nc1ccc(N2CCCCC2)cc1)c1ccc(F)cc1F	-80.4	-175.4	-202.2	-14.9	-3.4	-0.4	-69.3
CCC(C)Sc1nc2c(cnn2-c2ccc(C)cc2)c(=O)[nH]1 (configuration not stated)	5.0	-7.8	-21.8	26.9	6.7	-1.3	·
Nc1ncn([C@@H]2O[C@H](CO)[C@@H](O)[C@H]2O)c(=O)n1	23.3	79.8*	-116.2	-13.6	6.5	24.6	84.7*
COC(=O)Nc1nnc(-c2ccco2)s1	-1.3	-36.3	-9.8	0.2	2.4	-0.5	·
O=S(=O)(c1ccc(C(F)(F)F)cc1)N1CCN(CCc2ccccc2)CC1	-4.7	10.0	12.2	·	-4.0	0.6	·
COc1cc(COC(=O)c2cnc(C)cn2)c(OC)cc1Br	19.0	-6.1	9.5	·	-5.0	-0.2	·
Cc1ccc(-c2noc(CCC(=O)NCC3CCCO3)n2)cc1 (configuration not stated)	·	15.3	19.1	29.9	-1.2	2.0	·
Cc1ccc(C(=O)Nc2ccc(N3CCCCC3)cc2)cc1	-123.3	-175.6	-161.3	·	-1.2	3.3	-112.7
Cc1ccc(C(=O)CSC2=C(C#N)C(c3ccco3)C3=C(CCCC3=O)N2)cc1 (configuration not stated)	-7.0	66.6*	-83.6	-14.4	6.0	2.1	44.2
O=[N+]([O-])c1ccc(N2CCN(c3cccc(Cl)c3)CC2)nc1	10.6	61.3*	4.6	·	-2.3	-1.2	15.4
COc1cc(/C=N/NC(=O)c2cccc([N+](=O)[O-])c2)ccc1OCc1ccccc1	-11.9	-58.9	-4.9	-4.8	4.7	3.6	·
COc1ccc(C(=O)/C=C/Nc2cccc(O)c2)cc1	-66.7	-178.7	-60.0	12.0	-3.6	-2.1	-68.7
Cc1ccc(NC2CCCN(C(=O)C3CCCCC3)C2)cc1C (configuration not stated)	-8.8	-8.3	-9.7	·	-3.4	1.1	·
CN(C)c1ccc(-c2nnc(-c3ccccc3F)o2)cc1	-68.1	-173.6	-207.9	·	-2.8	-0.6	-106.8
N/C(=C\C(=O)c1cc(Cl)ccc1O)C(Cl)(Cl)Cl	52.9	64.0*	-98.3	65.1	14.7	39.6	22.4
CC(=O)c1c(-c2ccc(Cl)cc2)c2ccccc2[nH]c1=O	6.3	6.9	2.5	13.6	-0.8	1.3	·
c1ccc(-c2n[nH]c3c2CCC3)cc1	-2.4	-3.3	3.4	10.4	1.5	-2.7	·
Cc1nc2cc(NC(=O)Nc3cccc([N+](=O)[O-])c3)ccc2n1C	-112.6	-166.4	-215.6	·	0.6	1.3	-118.1
COc1ccc(-c2noc(CCC(=O)NCC3CCCO3)n2)cc1OC (configuration not stated)	-9.1	-5.5	2.0	·	-1.8	0.4	·
COc1cc(CN2CCN(CC3CC3)CC2CCO)cc(OC)c1 (configuration not stated)	-3.7	-3.9	12.5	·	-3.8	-1.2	·
CC1(NC(=O)Cc2csc(-c3cccc(Cl)c3)n2)CCS(=O)(=O)C1 (configuration not stated)	0.9	2.3	12.0	·	-2.1	0.8	·
Cc1nc(NCC(c2ccccc2)N(C)C)c2c(C)c(C)sc2n1 (configuration not stated)	17.1	-5.0	-13.6	·	-2.0	0.9	·
O=C(CN1CCN(S(=O)(=O)c2ccccc2F)CC1)Nc1ccnn1C1CCCC1	1.0	-9.6	-8.6	·	-2.8	-0.7	·
C/C(=N\NC(=O)CNC(=O)c1ccncc1)c1ccc(C)cc1	-2.2	6.7	11.9	16.7	-0.5	-1.8	·
Nc1cc(=O)[nH]c(SCCSc2cc(Cl)ccc2Cl)n1	2.5	2.5	4.9	·	-0.7	-3.6	·
SMILES	Gli-Sufu antag	Jurkat NFkB inh	697 NFkB inh	CHOP inh	XBP1 UPR activ	UPR CHOP act	Jurkat NFkB conf
O=C(/C=C/c1cccs1)N1CCc2ccccc21	-83.1	-161.0	-193.5	56.4	-3.1	-3.1	-102.3
COc1cccc(NC(=O)/C=C/c2ccc(S(=O)(=O)N3CCOCC3)cc2)c1	-12.4	-11.9	6.5	·	-1.1	2.0	·
COc1ccc(OC)c(S(=O)(=O)Nc2c(C)n(C)n(-c3ccccc3)c2=O)c1	-9.7	-3.4	5.6	·	-4.4	2.8	·
CCOc1ccc(C(=O)N2CCN(Cc3ccccc3)CC2)cc1OCC	-8.0	0.5	-15.5	·	-2.2	1.9	·
CCOc1cccc(C(=O)Nc2ccc3[nH]ncc3c2)c1	-46.2	-150.6	-26.7	·	-3.9	2.3	-63.1
Cc1cc(C(=O)Nc2ccc3c(c2)OCCO3)ccc1[N+](=O)[O-]	-101.4	-159.8	-71.8	·	-8.8	-0.8	-82.2
CC1Cc2ccccc2N1C(=O)CSc1nncs1 (configuration not stated)	-4.9	-14.5	-29.7	·	-1.2	1.5	·
O=C(Nc1ccc2c(c1)OCCO2)c1ccc(Cl)c(Cl)c1	-79.3	-151.3	-45.2	·	-3.9	5.2	-131.7
Cc1cc(C)c2nc(C)cc(N/N=C/c3ccc(O)cc3)c2c1	8.6	98.0*	-6.7	·	3.2	14.8	81.3*
Nc1ccc(C(=O)OCCCc2nc3cc4ccccc4cc3[nH]2)cc1	-4.3	0.8	-38.2	-0.8	0.7	1.3	·
CCN(CC(=O)Nc1cc(Cl)ccc1C)C(=O)c1ccc(N2CCCC2=O)cc1	-1.8	-1.9	-2.6	·	-2.4	-0.2	·
CCOc1ccccc1NC(=O)c1cccc(NC(=O)c2ccco2)c1	-0.6	57.4*	-34.7	·	2.6	-1.1	30.9
COc1cccc(C(=O)/C=C/Nc2cc(C)ccc2O)c1	22.2	67.4*	-61.3	·	8.0	6.7	-8.1
CCCc1cc(C(=O)Nc2nccs2)cs1	-58.3	-165.7	-87.5	3.8	-1.2	-0.1	-109.2
COc1cccc(NC(=O)CN(C)CC(=O)Nc2ccc(C)c([N+](=O)[O-])c2)c1	-9.1	-11.3	7.1	·	-0.1	-1.0	·
Cc1ccc(C)c(N2CCN(C(=O)c3ccc(CS(=O)(=O)c4ccccc4C)o3)CC2)c1	13.8	19.5	-9.5	·	3.4	0.0	·
O=C(Nc1ccc2c(c1)OCCO2)c1cccc(Br)c1	-77.6	-174.1	-55.5	·	-3.0	4.3	-101.2
COc1ccc(-c2cc(C(=O)O)c3ccccc3n2)c(OC)c1	4.4	6.9	12.4	-10.7	-1.1	-0.2	·
CCc1cc2c(=O)n(Cc3ccco3)c(SCc3c(C)noc3C)nc2s1	15.5	55.3*	2.1	·	1.4	1.0	28.0
CC(C)c1ccc(NC(=O)c2cccc(Br)c2)cc1	-98.5	-234.4	-207.5	84.3*	5.0	4.0	-105.5
Cc1ccc(O)c(NC(=O)CCC2CCCCC2)c1	-6.3	64.4*	3.3	·	-1.9	2.4	40.4
Cc1cnc(NC(=O)C2CC(=O)N(c3cccc(Cl)c3)C2)s1 (configuration not stated)	-199.0	75.5*	-0.5	·	-9.8	-4.2	72.4*
O=C(O)c1ccc2nc(-c3ccccc3)sc2c1	-56.7	21.7	-133.8	42.5	-4.8	-8.9	·
